From ChEMBL document CHEMBL1127497, “Studies on antiulcer drugs. 7. 2-Guanidino-4-pyridylthiazoles as histamine H2-receptor antagonists with potent gastroprotective effects against nonsteroidal antiinflammatory drug-induced injury” (J Med Chem, 1994)

What was measured:
[1] = biological target: Histamine H2 receptor (Cavia porcellus) (UniProt P47747); experiment: H2 receptor antagonistic activity against histamine stimulated chronotropic response in isolated guinea pig right atrium at 1x10E-6 g/mL.; format: functional, tissue-based; conditions: Cardiac atrium
Method in brief: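 Guinea pig atrial strip under 0.3–0.6 g tension in Tyrode solution, 30 °C, gassed with 95% O2-5% CO2. Beating rate recorded. Histamine HCl 1 × 10-6 g/mL given; after washout, test compound added (single-concentration screen 1 × 10-6 g/mL) and histamine response compared before and 30 min after dosing. IC50 from three doses by probit analysis, three atria per dose.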

[2] = system: Rattus norvegicus; experiment: Inhibition of aspirin induced gastric lesions in rats after peroral dose of 32 mg/kg; format: functional; conditions: Stomach, route oral
Method in brief: (§1)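 Male SD rats (~200 g), fasted 24 h. Test compound given orally in 0.1% MC, then aspirin 200 mg/kg in 0.2 N HCl/0.1% MC (10 mL/kg) orally 30 min later. Rats killed 1 h after aspirin. Ulcer index is the summed lesion length (mm); % inhibition is relative to controls. Seven rats per group for screening; ED50 by probit from three doses, ten rats per dose.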

[3] = system: Rattus norvegicus; experiment: Inhibition of histamine stimulated gastric acid secretion in lumen perfused anaesthetized rats after 1 mg/kg intravenous dose; format: functional; conditions: Stomach
Method in brief: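 Male SD rats (~250 g), fasted 24 h, urethane 1.25 g/kg ip. Stomach lumen perfused with saline; perfusate titrated with 25 mM NaOH. Histamine infused iv at 3 mg/kg/h. At plateau, compound given iv at 1 mg/kg. Result expressed as maximal inhibition of acid output; n = 2.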

[4] = species on record: Canis familiaris; experiment: animal or person; conditions: Canis lupus familiaris, Stomach, po, read-out: Inhibition
[5] = system: Canis familiaris; experiment: Evaluated against tetragastrin stimulated gastric acid secretion in conscious Hiedenhain-pouch dogs at a dose of 0.32 mg/kg, po; format: functional; conditions: Canis lupus familiaris, Stomach
Method in brief: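 Beagle Heidenhain-pouch dogs, 8–13 kg, oral dosing. Acid concentration titrated to pH 7 with 0.1 N NaOH; total acid output is volume × concentration. Change is relative to predosing output. ED50 by probit from three or four doses, three or four dogs per dose.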

[6] = system: Rattus norvegicus; experiment: Evaluated against aspirin induced gastric lesions in rats after peroral dose of 100 mg/kg; format: functional; conditions: Stomach, route oral; method in brief: as §1

Sequence of Histamine H2 receptor (Cavia porcellus) (P47747 whole entry): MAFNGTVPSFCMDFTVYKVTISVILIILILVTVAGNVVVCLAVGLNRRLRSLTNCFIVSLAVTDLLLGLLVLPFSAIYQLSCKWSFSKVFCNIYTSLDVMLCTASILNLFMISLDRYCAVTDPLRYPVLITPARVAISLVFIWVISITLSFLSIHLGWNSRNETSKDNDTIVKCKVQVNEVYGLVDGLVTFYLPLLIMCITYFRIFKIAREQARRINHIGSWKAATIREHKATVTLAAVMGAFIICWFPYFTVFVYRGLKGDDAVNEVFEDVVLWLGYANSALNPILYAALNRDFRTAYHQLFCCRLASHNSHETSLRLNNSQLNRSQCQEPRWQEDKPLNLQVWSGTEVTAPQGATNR

SMILES	inhibition [1] [%]	inhibition in vivo at 32 mg/kg [2] [%]	inhibition in vivo at 1 mg/kg [3] [%]	inhibition in vivo at 22 mg/kg [4] [%]	inhibition in vivo at 0.32 mg/kg [5] [%]	inhibition in vivo at 100 mg/kg [6] [%]
CN/C(=N\CCSCc1nc[nH]c1C)NC#N [CIMETIDINE]	43	33	53	22		
CC(=O)OCC(=O)NCCCOc1cccc(CN2CCCCC2)c1 [ROXATIDINE ACETATE]	76		84		58	31
